RGS4 act – RGS4 potentiators or activators, primary screen, cell-based, HEK293 M3R inducible RGS4, calcium flux | B-score at 10 µM | carbachol calcium flux Fluo4; hits give low values | 0.92% of 310,000 active;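 active = B-score of the integrated calcium signal more than 4 SD below the library mean, with starting fluorescence not abnormally high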;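 also: negative B-score means reduced calcium response which marks RGS4 activation or potentiation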
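test system = HEK293 cells with stable M3R and inducible RGS4 | schedule = recording 10 s baseline at 1 Hz, 100 s post-agonist | technique = Fluo4-AM (2 µM) calcium-flux fluorescence, kinetic read | measure = Agonist-evoked peak-minus-minimum fluorescence over baseline, integrated ratio, B score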
MrgX1 agonist – agonists of human MrgX1 receptor, primary screen, HEK293 cells, Fluo-4 calcium flux. B-score at 10 µM. Fluo-4 calcium fluorescence, agonist mode; hits give high values. Mas-related G-protein coupled receptor member X1 (Homo sapiens), Q96LB2. AID 588627, 2011. 0.44% of 310,000 active;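 active = calcium response B-score plate-corrected fluorescence ratio at least 3 library SD, with starting fluorescence B-score inside 5 SD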
Target sequence (Q96LB2 whole entry, looked up): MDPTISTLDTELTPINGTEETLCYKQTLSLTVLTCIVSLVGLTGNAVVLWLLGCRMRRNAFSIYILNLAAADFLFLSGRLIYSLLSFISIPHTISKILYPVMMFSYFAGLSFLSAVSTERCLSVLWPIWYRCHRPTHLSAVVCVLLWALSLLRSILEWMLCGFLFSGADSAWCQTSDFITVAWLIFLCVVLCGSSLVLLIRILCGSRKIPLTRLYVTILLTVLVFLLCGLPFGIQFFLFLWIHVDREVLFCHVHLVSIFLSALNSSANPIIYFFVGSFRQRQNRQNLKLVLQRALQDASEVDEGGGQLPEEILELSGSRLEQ
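times = overnight plating, then 30 min 37 °C plus 30 min room-temperature dye loading | assay system = stable human MrgX1 HEK293 cell line | input = fifteen thousand cells per well | signal = kinetic calcium dye fluorescence, Fluo-4 NW | dosing = compound delivered in addition one of three | read-out = B-scored fluorescence response ratio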
MrgX1 PAM – positive allosteric modulators of MrgX1, primary screen, HEK293 cells, Fluo-4 calcium flux; Mas-related G-protein coupled receptor member X1 (Homo sapiens), Q96LB2; FDSS; hits give high values; B-score at 10 µM; 0.63% of 310,000 active; AID 588675, 2011;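 active = plate-corrected calcium response at least 3 library SD above typical, normal starting fluorescence, not activating the receptor alone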;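 also: compound read alongside a low EC10 to EC30 dose of BAM8-22 agonist; peak minus trough fluorescence over baseline measured at the second addition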
RGS4 inh – RGS4 inhibitors, primary screen, cell-based, HEK293 M3R inducible RGS4, calcium flux | Regulator of G-protein signaling 4 (Homo sapiens), P49798 | Fluo-4 calcium flux; hits give high values; triggered by carbachol at its EC20 | B-score at 10 µM | 0.45% of 310,000 active | AID 463165, 2010;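 active = B-score, a plate-corrected calcium signal, over three deviations above library mean, with baseline fluorescence within five deviations of library mean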;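 also: RGS4 expression induced by doxycycline in cells with stable M3 receptor; B-score is computed from the integrated fluorescence ratio over baseline after carbachol; higher B-score means a larger calcium signal and so more RGS4 inhibition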
Target sequence (P49798 whole entry, looked up): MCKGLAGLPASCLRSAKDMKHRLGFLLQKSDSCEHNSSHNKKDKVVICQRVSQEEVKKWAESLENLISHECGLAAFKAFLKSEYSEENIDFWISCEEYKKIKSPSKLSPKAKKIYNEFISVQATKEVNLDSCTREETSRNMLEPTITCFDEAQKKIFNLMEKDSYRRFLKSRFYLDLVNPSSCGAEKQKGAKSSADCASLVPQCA
MrgX1 antag – antagonists of human MrgX1 receptor, primary screen, HEK293 cells, Fluo-4 calcium flux; BAM8-22 antagonism; hits give low values; 1.3% of 310,000 active; B-score at 10 µM;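 active = calcium-response B-score plate-corrected more than 3 library SD below zero, starting fluorescence within 5 deviations, no agonist response on first addition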;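 also: peak minus trough fluorescence over baseline after final BAM8-22 challenge near maximal dose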
MrgX1 ant reconf – MrgX1 receptor antagonists, duplicate retest, confirmation, HEK293 cells, Fluo-4 calcium flux; 19% of 2,300 active; shares compounds with MrgX1 antag; remaining BAM8-22 calcium response % of control (hits give low values), % at 10 µM; BAM8-22 calcium flux; hits give low values; AID 602420, 2012;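 active = remaining agonist calcium response no higher than 100% minus 3 SD of agonist-only control wells, with starting fluorescence near control levels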;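 also: agonist BAM8-22 given at a near maximal EC90 to ECmax level; peak minus minimum fluorescence divided by baseline after agonist addition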
HEK293 Ca flux – nonspecific calcium signal in parental HEK293, confirmation, counter-screen for MrgX1 antagonist project, parental HEK293 cells, Fluo-4 calcium flux; shares compounds with MrgX1 antag; Fluo-4 calcium fluorescence, FDSS; fluorescence ratio F(max-min)/F0 at 10 µM; 2% of 4,000 active; AID 624111, 2012;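 active = duplicate-averaged calcium fluorescence ratio at least three times the standard deviation of buffer wells, a nonspecific response in parental cells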
HEK293 Ca counter – calcium response in parental HEK293 cells, primary screen, counter-screen for MrgX1 allosteric activator project, cell-based, Fluo-4 calcium flux, duplicate; shares compounds with MrgX1 antag; Fluo-4 fluorescence ratio; hits give high values; fluorescence ratio F(max-min)/F0 at 10 µM; 0.4% of 4,000 active; AID 624114, 2012;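 active = calcium fluorescence ratio, averaged over duplicates, at least 3 SD of the buffer-well ratio, meaning a nonspecific response in receptor-free cells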;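 also: untransfected parental HEK293 lacking MrgX1 used as counterscreen for MrgX1 allosteric activators; fluorescence change taken during the second addition on a kinetic imager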
HEK293 Ca cntr2 – calcium response in parental HEK293 cells, primary screen, counter-screen for MrgX1 agonist project, cell-based, Fluo-4 calcium flux, duplicate, agonist mode. shares compounds with MrgX1 antag. Fluo-4 calcium fluorescence (FDSS); hits give high values. fluorescence ratio F(max-min)/F0 at 10 µM. 8.7% of 4,000 active. AID 624115, 2012;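 active = calcium fluorescence ratio at least three times the spread of buffer wells, meaning a non-specific response in parental cells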
* hit, by the source's call. Compounds with a hit are over-represented: about 3.5% of the library has one in this group of screens.

How did Cc1cccc(NC(=O)CSc2nc3ccccc3nc2N2CC(C)OC(C)C2)c1 (stereo not given) do in these assays?
RGS4 act: inactive; MrgX1 agonist: inactive; MrgX1 PAM: inactive; RGS4 inh: inactive; MrgX1 antag: inactive

Results for O=S(=O)(c1ccc(N2CCOCC2)cc1)N1CCOCC1 ?
RGS4 act: inactive; MrgX1 agonist: inactive; MrgX1 PAM: inactive; RGS4 inh: inactive; MrgX1 antag: -4.88*; MrgX1 ant reconf: inactive; HEK293 Ca flux: inactive; HEK293 Ca counter: inactive; HEK293 Ca cntr2: inactive

What do the screens show for `CCCC1C(C#N)=C(N)Oc2n[nH]c(C(C)(C)C)c21` (stereo not given)?
RGS4 act: inactive; MrgX1 agonist: inactive; MrgX1 PAM: inactive; RGS4 inh: inactive; MrgX1 antag: -5.07*; MrgX1 ant reconf: inactive; HEK293 Ca flux: inactive; HEK293 Ca counter: inactive; HEK293 Ca cntr2: inactive

Results for Cc1cc(C(=O)COC(=O)c2ccc3c(c2)NC(=O)CS3)c(C)n1CC1CCCO1 (stereo not given) ?
RGS4 act: inactive; MrgX1 agonist: inactive; MrgX1 PAM: inactive; RGS4 inh: inactive; MrgX1 antag: -5.91*; MrgX1 ant reconf: inactive; HEK293 Ca flux: inactive; HEK293 Ca counter: inactive; HEK293 Ca cntr2: inactive

Results for Cc1ccc(C(=O)NC(N(C)C)C(Cl)(Cl)Cl)cc1 (stereo not given) ?
RGS4 act: inactive; MrgX1 agonist: inactive; MrgX1 PAM: inactive; RGS4 inh: inactive; MrgX1 antag: -4.53*; MrgX1 ant reconf: inactive; HEK293 Ca flux: inactive; HEK293 Ca counter: inactive; HEK293 Ca cntr2: inactive

What do the screens show for `COc1ccc(C(=O)NC(=S)NNC(=O)c2cnccn2)cc1OC`?
RGS4 act: inactive; MrgX1 agonist: inactive; MrgX1 PAM: inactive; RGS4 inh: inactive; MrgX1 antag: inactive

What do the screens show for `CCNC(=S)NCc1ccco1`?
RGS4 act: inactive; MrgX1 agonist: inactive; MrgX1 PAM: inactive; RGS4 inh: inactive; MrgX1 antag: -6.2*; MrgX1 ant reconf: inactive; HEK293 Ca flux: inactive; HEK293 Ca counter: inactive; HEK293 Ca cntr2: inactive

How did O=C(C1=NN[C@@H]2C(=O)N(Cc3ccccc3)C(=O)[C@H]12)c1ccc(F)cc1 do in these assays?
RGS4 act: inactive; MrgX1 agonist: inactive; MrgX1 PAM: inactive; RGS4 inh: inactive; MrgX1 antag: inactive

Results for COc1ccc(S(=O)(=O)NCC(=O)N(CC(=O)NCc2ccco2)C2CCCC2)cc1 ?
RGS4 act: inactive; MrgX1 agonist: inactive; MrgX1 PAM: inactive; RGS4 inh: inactive; MrgX1 antag: inactive

What do the screens show for `COCCNC(=O)C1CCC(CNS(=O)(=O)c2ccccc2)CC1` (stereo not given)?
RGS4 act: inactive; MrgX1 agonist: inactive; MrgX1 PAM: inactive; RGS4 inh: inactive; MrgX1 antag: inactive

How did CCOC(=O)N1CCN(C(=O)C2CCN(Cc3nc(-c4ccccc4C)oc3C)CC2)CC1 do in these assays?
RGS4 act: inactive; MrgX1 agonist: inactive; MrgX1 PAM: inactive; RGS4 inh: inactive; MrgX1 antag: -4.8*; MrgX1 ant reconf: inactive; HEK293 Ca flux: inactive; HEK293 Ca counter: inactive; HEK293 Ca cntr2: inactive

How did COc1cc(/C=N/NC(=O)c2cc(-c3c(C)nn(-c4ccccc4)c3C)n[nH]2)ccc1O do in these assays?
RGS4 act: inactive; MrgX1 agonist: inactive; MrgX1 PAM: inactive; RGS4 inh: inactive; MrgX1 antag: inactive

What do the screens show for `CCOc1ccc(OCC)c(NC(=O)Nc2ccc3c(c2)N(C)C(=O)CS3)c1`?
RGS4 act: inactive; MrgX1 agonist: inactive; MrgX1 PAM: inactive; RGS4 inh: inactive; MrgX1 antag: -6.35*; MrgX1 ant reconf: 80.4%*; HEK293 Ca flux: inactive; HEK293 Ca counter: inactive; HEK293 Ca cntr2: inactive

How did COCCCNCC(O)COc1ccccc1F (stereo not given) do in these assays?
RGS4 act: inactive; MrgX1 agonist: inactive; MrgX1 PAM: inactive; RGS4 inh: inactive; MrgX1 antag: inactive

Results for CC(=O)Nc1ccc(NC(=O)C(=O)c2cn(CC(=O)N3CCCC3)c3ccccc23)cc1 ?
RGS4 act: inactive; MrgX1 agonist: inactive; MrgX1 PAM: inactive; RGS4 inh: inactive; MrgX1 antag: inactive

Results for CN(C)CCN(Cc1ccccc1)c1ccnc(N(C)C)c1C#N ?
RGS4 act: inactive; MrgX1 agonist: inactive; MrgX1 PAM: inactive; RGS4 inh: inactive; MrgX1 antag: inactive

Results for CN(C(=O)c1nc(-c2ccccc2)n(-c2ccccc2)n1)C1CCS(=O)(=O)C1 (stereo not given) ?
RGS4 act: inactive; MrgX1 agonist: inactive; MrgX1 PAM: inactive; RGS4 inh: inactive; MrgX1 antag: inactive

How did O=C(COc1ccc2ccccc2c1Br)Nc1ncn[nH]1 do in these assays?
RGS4 act: inactive; MrgX1 agonist: inactive; MrgX1 PAM: inactive; RGS4 inh: inactive; MrgX1 antag: -4.53*; MrgX1 ant reconf: inactive; HEK293 Ca flux: inactive; HEK293 Ca counter: inactive; HEK293 Ca cntr2: inactive

Results for CC(C)N1CCN(Cc2ccsc2)CC1CCO (stereo not given) ?
RGS4 act: inactive; MrgX1 agonist: inactive; MrgX1 PAM: inactive; RGS4 inh: inactive; MrgX1 antag: inactive

What do the screens show for `O=C(Nc1ccc(Br)cc1)c1ccc(F)c(S(=O)(=O)NCc2cccs2)c1`?
RGS4 act: inactive; MrgX1 agonist: inactive; MrgX1 PAM: inactive; RGS4 inh: inactive; MrgX1 antag: -5.34*; MrgX1 ant reconf: inactive; HEK293 Ca flux: inactive; HEK293 Ca counter: inactive; HEK293 Ca cntr2: 46.9*

Results for CCc1cc(=O)[nH]c(SCc2ccc(C)cc2)n1 ?
RGS4 act: inactive; MrgX1 agonist: inactive; MrgX1 PAM: inactive; RGS4 inh: inactive; MrgX1 antag: -4.69*; MrgX1 ant reconf: inactive; HEK293 Ca flux: inactive; HEK293 Ca counter: inactive; HEK293 Ca cntr2: inactive

Screens from PubChem BioAssay.
